Results reported in ChEMBL document CHEMBL2086239, “Synthesis and biological evaluation of combretastatin-amidobenzothiazole conjugates as potential anticancer agents” (Eur J Med Chem, 2012).
Active and inactive are the calls of the source. The calls are words filed in the database; no cut-off is given here.

Legend:
OVCAR-3 = assay: Growth inhibition of human OVCAR3 cells after 48 hrs by SRB assay; assay type: functional; conditions: OVCAR-3, 48 h
Summary of the method: (§1)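 NCI 60-cell-line screen: after preliminary screening, tested at five dose concentrations on 59 human tumour lines covering leukemia, lung, colon, CNS, melanoma, ovarian, renal, prostate and breast.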

LOX IMVI = assay: Growth inhibition of human LOXIMVI cells after 48 hrs by SRB assay; assay type: functional; summary of the method: as §1
K562 = assay: Growth inhibition of human K562 cells after 48 hrs by SRB assay; assay type: functional; conditions: K562, 48 h; summary of the method: as §1
NCI-H522 = assay: Growth inhibition of human NCI-H522 cells after 48 hrs by SRB assay; assay type: functional; conditions: NCI-H522, 48 h; summary of the method: as §1
A498 = assay: Growth inhibition of human A498 cells after 48 hrs by SRB assay; assay type: functional; conditions: A498, 48 h; summary of the method: as §1
OVCAR-8 = assay: Growth inhibition of human OVCAR8 cells after 48 hrs by SRB assay; assay type: functional; conditions: OVCAR-8, 48 h; summary of the method: as §1
Hs-578T = assay: Growth inhibition of human Hs578T cells after 48 hrs by SRB assay; assay type: functional; summary of the method: as §1
HEp-2 = assay: Cytotoxicity against human Hep2 cells after 48 hrs assessed as inhibition of cell growth at 10 uM after 48 hrs by SRB assay relative to control; assay type: functional; conditions: for inhibition of growth at 10 µM: HEp-2, 48 h, read-out: GI
Summary of the method: (§2)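 SRB protein assay in DMEM with 10% FBS at 37 °C, 5% CO2, 100% relative humidity. Cells seeded in 96-well plates, incubated 24 h, then exposed to drug at 10 µM for 48 h and processed per standard protocol. Absorbance read at 560 nm; growth percentage calculated for test wells relative to control wells.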

SW-620 = assay: Growth inhibition of human SW620 cells after 48 hrs by SRB assay; assay type: functional; conditions: SW-620, 48 h
Summary of the method: (§3)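 NCI 60-cell-line panel, five-dose testing after preliminary screen; sulforhodamine B protein assay in DMEM with 10% FBS, 37 °C, 5% CO2, 100% humidity. Cells seeded and incubated 24 h before compound addition, then exposed 48 h. Absorbance read at 560 nm; growth percentage relative to control wells; GI50 taken as concentration giving 50% growth inhibition.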

786-0 = assay: Growth inhibition of human 786-0 cells after 48 hrs by SRB assay; assay type: functional; conditions: 786-0, 48 h; summary of the method: as §1
Malme-3M = assay: Growth inhibition of human MALME-3M cells after 48 hrs by SRB assay; assay type: functional; summary of the method: as §1
SK-MEL-5 = assay: Growth inhibition of human SK-MEL-5 cells after 48 hrs by SRB assay; assay type: functional; conditions: SK-MEL-5, 48 h; summary of the method: as §3
NCI-H460 = assay: Growth inhibition of human NCI-H460 cells after 48 hrs by SRB assay; assay type: functional; conditions: NCI-H460, 48 h; summary of the method: as §1
SK-MEL-2 = assay: Growth inhibition of human SK-MEL-2 cells after 48 hrs by SRB assay; assay type: functional; conditions: SK-MEL-2, 48 h; summary of the method: as §3
NCI/ADR-RES = assay: Growth inhibition of human NCI/ADR-RES cells after 48 hrs by SRB assay; assay type: functional; summary of the method: as §1
MDA-MB-231 = assay: Growth inhibition of human MDA-MB-231 cells after 48 hrs by SRB assay; assay type: functional; conditions: MDA-MB-231, 48 h; summary of the method: as §1
HCT-116 = assay: Growth inhibition of human HCT116 cells after 48 hrs by SRB assay; assay type: functional; conditions: HCT-116, 48 h; summary of the method: as §1
MOLT-4 = assay: Growth inhibition of human MOLT4 cells after 48 hrs by SRB assay; assay type: functional; conditions: MOLT-4, 48 h; summary of the method: as §1
MCF7 [1] = assay: Growth inhibition of human MCF7 cells after 48 hrs by SRB assay; assay type: functional; conditions: MCF7, 48 h; summary of the method: as §1
HCT-15 = assay: Growth inhibition of human HCT15 cells after 48 hrs by SRB assay; assay type: functional; conditions: HCT-15, 48 h; summary of the method: as §1
OVCAR-5 = assay: Growth inhibition of human OVCAR5 cells after 48 hrs by SRB assay; assay type: functional; conditions: OVCAR-5, 48 h; summary of the method: as §1
NCI-H23 = assay: Growth inhibition of human NCI-H23 cells after 48 hrs by SRB assay; assay type: functional; conditions: NCI-H23, 48 h; summary of the method: as §1
PC-3 = assay: Cytotoxicity against human PC3 cells after 48 hrs assessed as inhibition of cell growth at 10 uM after 48 hrs by SRB assay relative to control; assay type: functional; conditions: PC-3, 48 h, read-out: GI; summary of the method: as §2
A549 = assay: Cytotoxicity against human A549 cells assessed as inhibition of cell growth at 10 uM after 48 hrs by SRB assay relative to control; assay type: functional; conditions: A549, 48 h, read-out: GI; summary of the method: as §2
SNB-75 = assay: Growth inhibition of human SNB75 cells after 48 hrs by SRB assay; assay type: functional; conditions: SNB-75, 48 h; summary of the method: as §3
MCF7 [2] = assay: Cytotoxicity against human MCF7 cells after 48 hrs assessed as inhibition of cell growth at 10 uM after 48 hrs by SRB assay relative to control; assay type: functional; conditions: MCF7, 48 h, read-out: GI; summary of the method: as §2
MCF7 [3] = assay: Cytotoxicity against human MCF7 cells at 4 uM after 24 hrs by MTT assay; assay type: functional, cell-based
Summary of the method: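 MCF-7 cells grown in DMEM with 10% fetal calf serum, penicillin and streptomycin at 37 °C, 5% CO2. Seeded at 10,000 cells/well, incubated overnight, then treated 24 h at 4 µM. Medium replaced with fresh medium plus MTT dye, incubated 2 h at 37 °C. Absorbance read at 570 nm; O.D. taken as viability versus untreated control.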

MCF7 [4] = assay: Inhibition of microtubule organization in human MCF7 cells at 4 uM after 24 hrs by immunofluorescence analysis; assay type: cell-based
Summary of the method: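 MCF-7 cells were grown in DMEM with 10% fetal calf serum and penicillin/streptomycin at 37 °C and 5% CO2. Cells on cover slips were treated for 24 h, then fixed in 4% paraformaldehyde for 20 min. They were permeabilised with 0.2% Triton X-100, held in methanol at 4 °C overnight and blocked with 1% BSA. Staining used anti-α-tubulin (1:100, 2 h RT), FITC secondary and a DAPI/PI mount, with confocal imaging.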

[5] = molecular target: Mitogen-activated protein kinase; ERK1/ERK2 (Homo sapiens) (UniProt P27361+P28482); assay: Inhibition of nuclear translocation of phosphorylated ERK1/2 in human MCF7 cells at 4 uM after 24 hrs by immunofluorescence assay; assay type: cell-based
Summary of the method: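 MCF-7 cells (DMEM, 10% fetal calf serum, 37 °C, 5% CO2) were treated on cover slips for 24 h. They were fixed in 4% paraformaldehyde, permeabilised with 0.2% Triton X-100, held in methanol at 4 °C overnight and blocked with 1% BSA for 60 min. Anti-phospho-ERK antibody (1:100, 2 h RT) was followed by FITC anti-rabbit secondary for 1 h and a DAPI/PI mount. Subcellular pERK localisation was imaged by confocal microscopy.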

[6] = Inhibition of tubulin polymerization after 30 mins to 1 hr by spectrophotometry
Summary of the method: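 This was a kit-based tubulin polymerization assay. Kit tubulin in G-PEM buffer was incubated with compounds, and polymerization was followed as optical density at 340 nm for 30 min to 1 h. Inhibition was read as a decrease in OD. Nocodazole and paclitaxel were run as reference destabilizer and stabilizer.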

Mitogen-activated protein kinase; ERK1/ERK2 (Homo sapiens), sequence (P27361 whole entry, looked up): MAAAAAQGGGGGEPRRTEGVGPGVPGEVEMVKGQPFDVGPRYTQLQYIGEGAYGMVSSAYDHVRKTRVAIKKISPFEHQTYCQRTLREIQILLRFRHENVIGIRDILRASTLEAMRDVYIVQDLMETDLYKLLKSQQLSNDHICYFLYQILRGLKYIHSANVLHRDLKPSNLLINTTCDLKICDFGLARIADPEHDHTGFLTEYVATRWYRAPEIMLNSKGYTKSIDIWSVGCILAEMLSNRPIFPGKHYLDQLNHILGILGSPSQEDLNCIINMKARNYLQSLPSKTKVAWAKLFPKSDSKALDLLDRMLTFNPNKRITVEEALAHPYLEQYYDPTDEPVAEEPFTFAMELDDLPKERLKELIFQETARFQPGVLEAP
Mitogen-activated protein kinase; ERK1/ERK2 (Homo sapiens), sequence (P28482 whole entry, looked up): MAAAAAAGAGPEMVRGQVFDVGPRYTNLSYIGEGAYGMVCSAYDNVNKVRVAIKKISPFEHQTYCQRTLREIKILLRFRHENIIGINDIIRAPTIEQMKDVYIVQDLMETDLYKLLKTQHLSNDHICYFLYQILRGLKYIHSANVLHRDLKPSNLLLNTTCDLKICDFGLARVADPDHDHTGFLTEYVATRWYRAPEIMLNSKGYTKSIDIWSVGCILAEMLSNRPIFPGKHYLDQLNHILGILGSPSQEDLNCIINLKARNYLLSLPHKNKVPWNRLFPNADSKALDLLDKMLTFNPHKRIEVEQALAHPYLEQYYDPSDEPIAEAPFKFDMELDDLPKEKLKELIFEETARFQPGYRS

SMILES	GI50 (OVCAR-3)	GI50 (LOX IMVI)	GI50 (K562)	GI50 (NCI-H522)	GI50 (A498)	GI50 (OVCAR-8)	GI50 (786-0)	GI50 (Malme-3M)	GI50 (SK-MEL-5)	GI50 (NCI-H460)	GI50 (SK-MEL-2)	GI50 (NCI/ADR-RES)	GI50 (MDA-MB-231)	GI50 (HCT-116)	GI50 (MOLT-4)	GI50 (MCF7 [1])	GI50 (HCT-15)	GI50 (NCI-H23)	inhibition of growth at 10 µM (PC-3)	inhibition of growth at 10 µM (A549)	other results
COc1ccc(/C=C\c2cc(OC)c(OC)c(OC)c2)cc1OCC(=O)Nc1nc2ccc(C(F)(F)F)cc2s1	2.11 µM	4.01 µM	3.3 µM	2.89 µM	2.81 µM	3.86 µM	6.96 µM	inactive	2.84 µM	3.55 µM	3.98 µM	2.12 µM	3.38 µM	3.29 µM	3.75 µM	3.16 µM	3.24 µM	3.9 µM	42%	30%	GI50 (Hs-578T): 4.18 µM; inhibition of growth at 10 µM (HEp-2): 76%; GI50 (SW-620): 4.65 µM; GI50 (OVCAR-5): 5.98 µM; GI50 (SNB-75): 1.58 µM; inhibition of growth at 10 µM (MCF7 [2]): 62%
COc1ccc(/C=C\c2cc(OC)c(OC)c(OC)c2)cc1OCC(=O)Nc1nc2ccccc2s1	0.043 µM	0.067 µM	0.042 µM	0.079 µM	0.36 µM	0.25 µM	0.1 µM	1.99 µM	0.036 µM	0.052 µM	0.18 µM	0.033 µM	0.19 µM	0.046 µM	0.34 µM	0.051 µM	0.048 µM	0.11 µM	44%	44%	Activity (MCF7 [3]): Active; growth inhibition (GI) (HEp-2): inactive; inhibition (MCF7 [4]): Active; inhibition [5]: Active; IC50 [6]: 5 µM; GI50 (SNB-75): 0.046 µM; inhibition of growth at 10 µM (MCF7 [2]): 72%
COc1ccc2nc(NC(=O)COc3cc(/C=C\c4cc(OC)c(OC)c(OC)c4)ccc3OC)sc2c1	2.17 µM	4.17 µM	3.6 µM	3.09 µM	3.5 µM	5.28 µM	7.52 µM	inactive	2.68 µM	3.73 µM	4.07 µM	2.3 µM	5.4 µM	3.7 µM	3.87 µM	2.88 µM	2.89 µM	3.91 µM	33%	45%	GI50 (Hs-578T): 4.15 µM; inhibition of growth at 10 µM (HEp-2): 71%; GI50 (SW-620): 5.1 µM; GI50 (OVCAR-5): 5.89 µM; GI50 (SNB-75): 1.91 µM; inhibition of growth at 10 µM (MCF7 [2]): 53%
